Screening data deposited in PubChem BioAssay by Johns Hopkins Ion Channel Center.
MrgX1 agonist: agonists of human MrgX1 receptor, primary screen, HEK293 cells, Fluo-4 calcium flux | 310,000 tested, 0.44% active | B-score at 10 µM | Fluo-4 calcium fluorescence, agonist mode; stronger effect = higher value | Mas-related G-protein coupled receptor member X1 (Homo sapiens), Q96LB2;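 active = calcium response B-score plate-corrected fluorescence ratio at least 3 library SD, with starting fluorescence B-score inside 5 SD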
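System – MrgX1-expressing HEK293 cells · Incubation – cells plated overnight, dye loaded 0.5 h 37 °C, 0.5 h room temperature · Technique – kinetic Fluo-4 NW fluorescence of intracellular calcium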
RGS4 inh: RGS4 inhibitors, primary screen, cell-based, HEK293 M3R inducible RGS4, calcium flux | B-score at 10 µM | 310,000 tested, 0.45% active | Regulator of G-protein signaling 4 (Homo sapiens), P49798 | Fluo-4 calcium flux; stronger effect = higher value; triggered by carbachol at its EC20;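 active = B-score, a plate-corrected calcium signal, over three deviations above library mean, with baseline fluorescence within five deviations of library mean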;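 note: RGS4 expression induced by doxycycline in cells with stable M3 receptor; B-score is computed from the integrated fluorescence ratio over baseline after carbachol; higher B-score means a larger calcium signal and so more RGS4 inhibition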
Target sequence (P49798 whole entry, looked up): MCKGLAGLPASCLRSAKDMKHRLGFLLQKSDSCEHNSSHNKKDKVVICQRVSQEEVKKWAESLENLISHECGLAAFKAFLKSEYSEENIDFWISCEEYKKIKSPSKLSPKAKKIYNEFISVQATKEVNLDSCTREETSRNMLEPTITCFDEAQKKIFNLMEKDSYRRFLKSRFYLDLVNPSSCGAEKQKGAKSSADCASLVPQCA
MrgX1 allo act: positive allosteric modulators of MrgX1, primary screen, HEK293 cells, Fluo-4 calcium flux. Mas-related G-protein coupled receptor member X1 (Homo sapiens), Q96LB2. FDSS; stronger effect = higher value. B-score at 10 µM. 310,000 tested, 0.63% active. AID 588675, 2011;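 active = plate-corrected calcium response at least 3 library SD above typical, normal starting fluorescence, not activating the receptor alone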;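 note: compound read alongside a low EC10 to EC30 dose of BAM8-22 agonist; peak minus trough fluorescence over baseline measured at the second addition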
MrgX1 antag: antagonists of human MrgX1 receptor, primary screen, HEK293 cells, Fluo-4 calcium flux. B-score at 10 µM. BAM8-22 antagonism; stronger effect = lower value. 310,000 tested, 1.3% active. AID 588676, 2011;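 active = calcium-response B-score plate-corrected more than 3 library SD below zero, starting fluorescence within 5 deviations, no agonist response on first addition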;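 note: peak minus trough fluorescence over baseline after final BAM8-22 challenge near maximal dose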
RGS4 pot: RGS4 potentiators or activators, primary screen, cell-based, HEK293 M3R inducible RGS4, calcium flux; carbachol calcium flux Fluo4; stronger effect = lower value; B-score at 10 µM; 310,000 tested, 0.92% active; AID 463111, 2010;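 active = B-score of the integrated calcium signal more than 4 SD below the library mean, with starting fluorescence not abnormally high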;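 note: negative B-score means reduced calcium response which marks RGS4 activation or potentiation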
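Assay system: Inducible-RGS4 HEK293 cells carrying M3 receptor | Schedule: Compound preincubation 20 min at room temperature before agonist | Signal: Kinetic calcium fluorescence imaging with Fluo4-AM dye, 2 µM | Read-out basis: B score from integrated fluorescence ratio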
* = called active by the depositor. Sampled rows, rich in hits. Any-hit rate of the full collection: about 3.5%.

What do the screens show for `Cc1cc(OC(=O)c2ccccc2Br)cc(=O)n1C`?
MrgX1 agonist: inactive; RGS4 inh: inactive; MrgX1 allo act: 10.5*; MrgX1 antag: inactive; RGS4 pot: inactive

How did CN(C)c1ccc2nc3ccc(=[N+](C)C)cc-3sc2c1 do in these assays?
MrgX1 agonist: inactive; RGS4 inh: inactive; MrgX1 allo act: inactive; MrgX1 antag: inactive; RGS4 pot: -7.55*

What do the screens show for `O=C(NCc1ccncc1)/C(=N/O)c1ccccc1`?
MrgX1 agonist: inactive; RGS4 inh: inactive; MrgX1 allo act: inactive; MrgX1 antag: -5.74*; RGS4 pot: inactive

What do the screens show for `Cc1ccc(CCNC(=O)CS(=O)Cc2nc(-c3cccs3)oc2C)cc1` (centres undefined)?
MrgX1 agonist: inactive; RGS4 inh: inactive; MrgX1 allo act: inactive; MrgX1 antag: inactive; RGS4 pot: inactive

Results for Nc1c(-c2ccc3c(c2)OCCO3)oc2ccccc2c1=O ?
MrgX1 agonist: inactive; RGS4 inh: inactive; MrgX1 allo act: inactive; MrgX1 antag: inactive; RGS4 pot: inactive

Results for CCOc1cc(/C=C2\N=C(SC(C)C(N)=O)N(c3ccc(OC(F)F)cc3)C2=O)ccc1O (centres undefined) ?
MrgX1 agonist: inactive; RGS4 inh: inactive; MrgX1 allo act: 11.4*; MrgX1 antag: inactive; RGS4 pot: inactive

What do the screens show for `O=C(CO/N=C1\CCCc2nonc21)Nc1ccc(Br)cc1`?
MrgX1 agonist: inactive; RGS4 inh: inactive; MrgX1 allo act: inactive; MrgX1 antag: inactive; RGS4 pot: inactive

Results for O=C(c1ccccc1)c1ccc(OCCCN2CCCCC2)cc1 ?
MrgX1 agonist: inactive; RGS4 inh: inactive; MrgX1 allo act: inactive; MrgX1 antag: inactive; RGS4 pot: -7.17*

How did COc1cc2nc(SCc3c(C)noc3C)n(CCC3=CCCCC3)c(=O)c2cc1OC do in these assays?
MrgX1 agonist: inactive; RGS4 inh: inactive; MrgX1 allo act: inactive; MrgX1 antag: inactive; RGS4 pot: -8.22*

Results for CCC(C)/C(C)=N/NC(=O)c1ccc(COc2ccc(Cl)c(C)c2)cc1 (centres undefined) ?
MrgX1 agonist: inactive; MrgX1 allo act: 10.1*; MrgX1 antag: inactive

Results for CN(C)c1ccc(CNC2CC(C)(C)NC(C)(C)C2)cc1 ?
MrgX1 agonist: inactive; RGS4 inh: inactive; MrgX1 allo act: inactive; MrgX1 antag: inactive; RGS4 pot: inactive

How did Clc1cccc(NCc2nnc(SCc3ccc(Cl)cc3Cl)o2)c1 do in these assays?
MrgX1 agonist: inactive; RGS4 inh: inactive; MrgX1 allo act: inactive; MrgX1 antag: inactive; RGS4 pot: -8.59*

What do the screens show for `C=C[C@@]1(C)CC(=O)[C@]2(O)[C@@]3(C)[C@@H](O)CCC(C)(C)[C@@H]3[C@H](O)[C@H](OC(C)=O)[C@@]2(C)O1`?
MrgX1 agonist: inactive; RGS4 inh: inactive; MrgX1 allo act: 10*; MrgX1 antag: inactive; RGS4 pot: inactive

Results for Cn1c(N)c(C(=O)CN2CCc3ccccc3C2)c(=O)n(C)c1=O ?
MrgX1 agonist: inactive; RGS4 inh: inactive; MrgX1 allo act: inactive; MrgX1 antag: inactive; RGS4 pot: inactive

Results for O=C(N/N=C/C=C/c1ccco1)C(O)c1ccccc1 (centres undefined) ?
MrgX1 agonist: inactive; RGS4 inh: inactive; MrgX1 allo act: inactive; MrgX1 antag: inactive; RGS4 pot: inactive

What do the screens show for `CN(CC1CCOCC1)C(=O)CC1C(=O)NCCN1CC1CCCCC1` (centres undefined)?
MrgX1 agonist: inactive; RGS4 inh: inactive; MrgX1 allo act: inactive; MrgX1 antag: inactive; RGS4 pot: inactive

Results for Cc1ccc(S(=O)(=O)N2CCCC2)cc1S(=O)(=O)N1CCCC1 ?
MrgX1 agonist: inactive; RGS4 inh: inactive; MrgX1 allo act: inactive; MrgX1 antag: inactive; RGS4 pot: inactive

How did O=C(OC(C(=O)Nc1cc(Cl)cc(Cl)c1)c1ccccc1)C1=COCCO1 (centres undefined) do in these assays?
MrgX1 agonist: inactive; RGS4 inh: inactive; MrgX1 allo act: inactive; MrgX1 antag: -5.3*; RGS4 pot: inactive
